According to ChEMBL document CHEMBL1152695, “Development of 3-substituted-1H-indole derivatives as NR2B/NMDA receptor antagonists” (Bioorg Med Chem, 2009):

Tests used:
[1] = biological target: Glutamate receptor ionotropic, NMDA 2B (Rattus norvegicus) (UniProt Q00960); experiment: Displacement of [3H]ifenprodil from NMDA NR2B receptor in Wistar rat cerebral cortex membrane at 10 uM; type: tissue-based
[2] = biological target: Glutamate receptor ionotropic, NMDA 2B (Rattus norvegicus, UniProt Q00960); experiment: Displacement of [3H]ifenprodil from NMDA NR2B receptor in Wistar rat cerebral cortex membrane; type: tissue-based
Chain of Glutamate receptor ionotropic, NMDA 2B (Q00960 whole entry): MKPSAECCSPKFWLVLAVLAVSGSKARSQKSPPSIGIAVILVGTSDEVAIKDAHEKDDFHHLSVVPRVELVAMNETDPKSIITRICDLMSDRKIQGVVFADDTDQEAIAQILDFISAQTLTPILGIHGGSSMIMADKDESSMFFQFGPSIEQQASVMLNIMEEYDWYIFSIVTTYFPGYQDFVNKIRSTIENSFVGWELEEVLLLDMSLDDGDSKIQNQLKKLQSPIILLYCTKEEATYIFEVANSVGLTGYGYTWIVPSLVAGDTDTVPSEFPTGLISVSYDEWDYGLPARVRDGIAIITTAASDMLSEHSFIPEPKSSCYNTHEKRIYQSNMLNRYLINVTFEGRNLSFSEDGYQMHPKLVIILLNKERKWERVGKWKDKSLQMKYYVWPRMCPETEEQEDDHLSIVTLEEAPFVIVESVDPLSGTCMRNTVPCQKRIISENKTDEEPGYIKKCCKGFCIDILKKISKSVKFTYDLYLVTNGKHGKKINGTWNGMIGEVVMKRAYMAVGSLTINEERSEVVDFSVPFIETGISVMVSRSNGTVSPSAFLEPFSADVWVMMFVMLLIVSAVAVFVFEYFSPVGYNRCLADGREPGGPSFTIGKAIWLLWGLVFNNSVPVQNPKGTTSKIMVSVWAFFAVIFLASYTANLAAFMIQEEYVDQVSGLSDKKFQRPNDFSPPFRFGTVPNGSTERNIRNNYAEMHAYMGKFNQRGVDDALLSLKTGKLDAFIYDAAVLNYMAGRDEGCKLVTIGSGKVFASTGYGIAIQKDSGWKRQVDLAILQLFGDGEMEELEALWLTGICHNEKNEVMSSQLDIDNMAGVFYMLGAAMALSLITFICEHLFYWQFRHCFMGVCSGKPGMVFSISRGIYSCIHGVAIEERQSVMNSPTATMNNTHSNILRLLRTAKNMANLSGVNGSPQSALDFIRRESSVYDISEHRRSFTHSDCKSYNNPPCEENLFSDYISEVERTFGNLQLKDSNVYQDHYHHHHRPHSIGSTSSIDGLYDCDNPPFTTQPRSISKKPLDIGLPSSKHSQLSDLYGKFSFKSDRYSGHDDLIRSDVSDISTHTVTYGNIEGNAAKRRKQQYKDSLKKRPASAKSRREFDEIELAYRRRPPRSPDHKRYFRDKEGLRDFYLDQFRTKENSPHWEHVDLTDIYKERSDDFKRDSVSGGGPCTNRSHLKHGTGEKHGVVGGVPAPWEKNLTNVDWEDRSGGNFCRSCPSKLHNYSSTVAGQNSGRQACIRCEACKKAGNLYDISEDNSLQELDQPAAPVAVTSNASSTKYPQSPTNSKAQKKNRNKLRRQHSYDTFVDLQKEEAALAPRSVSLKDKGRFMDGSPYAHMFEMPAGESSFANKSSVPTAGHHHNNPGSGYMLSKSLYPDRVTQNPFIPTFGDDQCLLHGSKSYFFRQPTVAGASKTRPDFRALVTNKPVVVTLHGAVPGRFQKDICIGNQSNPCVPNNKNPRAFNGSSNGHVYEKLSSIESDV

Mus musculus [3] = experiment: Anticonvulsant activity in ip dosed DBA/2 mouse assessed as inhibition of auditory stimulation-induced clonic seizures administered 30 mins before auditory stimulation; type: functional; conditions: DBA/2, ip
Summary of the method: (§1)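 DBA/2 mice (8–12 g, 22–25 days old), either sex, groups of 10. Given ip in 50% DMSO/50% saline at 0.1 mL/10 g, 30 min before testing. After 60 s habituation under a dome, sound (12–16 kHz, 109 dB) applied for 60 s or until tonic extension. Latency and incidence of each seizure phase scored.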

Mus musculus [4] = experiment: Anticonvulsant activity in ip dosed DBA/2 mouse assessed as inhibition of auditory stimulation-induced tonic seizures administered 30 mins before auditory stimulation; type: functional; conditions: DBA/2, ip; summary of the method: as §1
[5] = biological target: Glutamate receptor ionotropic, NMDA 2B (Rattus norvegicus) (UniProt Q00960); experiment: Antagonist activity at NMDA NR2B receptor in Wistar rat CA1 pyramidal neurons assessed as reduction of NMDA-induced inward currents at 10 uM at holding potential of -60 mV by patch-clamp technique; type: functional, cell-based; set-up: scale not given: the % may be the effect or the level left; conditions: Pyramidal neuron
Summary of the method: (§2)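 Rat hippocampal slices; whole-cell currents recorded from single CA1 pyramidal neurons held at -60 mV. Inward current evoked by NMDA (50 µM, 5 s) plus glycine (0.5 µM). Compound bath-perfused at 1, 10 or 100 µM for 5 min. Amplitude taken as peak minus baseline, from at least three consecutive responses in control and in compound. Sets compared by unpaired t-test; percent reduction reported as mean ± SEM.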

[6] = biological target: Glutamate receptor ionotropic, NMDA 2B (Rattus norvegicus) (UniProt Q00960); experiment: Antagonist activity at NMDA NR2B receptor in Wistar rat CA1 pyramidal neurons assessed as reduction of NMDA-induced inward currents at 1 uM at holding potential of -60 mV by patch-clamp technique; type: functional, cell-based; set-up: scale not given: the % may be the effect or the level left; conditions: Pyramidal neuron; summary of the method: as §2
[7] = biological target: Glutamate receptor ionotropic, NMDA 2B (Rattus norvegicus) (UniProt Q00960); experiment: Antagonist activity at NMDA NR2B receptor in Wistar rat CA1 pyramidal neurons assessed as inhibition of NMDA-induced inward currents at holding potential of -60 mV by patch-clamp technique; type: functional, cell-based; conditions: Pyramidal neuron; summary of the method: as §2
[8] = biological target: Glutamate receptor ionotropic, NMDA 2B (Rattus norvegicus) (UniProt Q00960); experiment: Antagonist activity at NMDA NR2B receptor in Wistar rat CA1 pyramidal neurons assessed as reduction of NMDA-induced inward currents at 100 uM at holding potential of -60 mV by patch-clamp technique; type: functional, cell-based; set-up: scale not given: the % may be the effect or the level left; conditions: Pyramidal neuron; summary of the method: as §2

Chain of Glutamate receptor ionotropic, NMDA 2B (Rattus norvegicus) (Q00960 27-1482 limits assumed): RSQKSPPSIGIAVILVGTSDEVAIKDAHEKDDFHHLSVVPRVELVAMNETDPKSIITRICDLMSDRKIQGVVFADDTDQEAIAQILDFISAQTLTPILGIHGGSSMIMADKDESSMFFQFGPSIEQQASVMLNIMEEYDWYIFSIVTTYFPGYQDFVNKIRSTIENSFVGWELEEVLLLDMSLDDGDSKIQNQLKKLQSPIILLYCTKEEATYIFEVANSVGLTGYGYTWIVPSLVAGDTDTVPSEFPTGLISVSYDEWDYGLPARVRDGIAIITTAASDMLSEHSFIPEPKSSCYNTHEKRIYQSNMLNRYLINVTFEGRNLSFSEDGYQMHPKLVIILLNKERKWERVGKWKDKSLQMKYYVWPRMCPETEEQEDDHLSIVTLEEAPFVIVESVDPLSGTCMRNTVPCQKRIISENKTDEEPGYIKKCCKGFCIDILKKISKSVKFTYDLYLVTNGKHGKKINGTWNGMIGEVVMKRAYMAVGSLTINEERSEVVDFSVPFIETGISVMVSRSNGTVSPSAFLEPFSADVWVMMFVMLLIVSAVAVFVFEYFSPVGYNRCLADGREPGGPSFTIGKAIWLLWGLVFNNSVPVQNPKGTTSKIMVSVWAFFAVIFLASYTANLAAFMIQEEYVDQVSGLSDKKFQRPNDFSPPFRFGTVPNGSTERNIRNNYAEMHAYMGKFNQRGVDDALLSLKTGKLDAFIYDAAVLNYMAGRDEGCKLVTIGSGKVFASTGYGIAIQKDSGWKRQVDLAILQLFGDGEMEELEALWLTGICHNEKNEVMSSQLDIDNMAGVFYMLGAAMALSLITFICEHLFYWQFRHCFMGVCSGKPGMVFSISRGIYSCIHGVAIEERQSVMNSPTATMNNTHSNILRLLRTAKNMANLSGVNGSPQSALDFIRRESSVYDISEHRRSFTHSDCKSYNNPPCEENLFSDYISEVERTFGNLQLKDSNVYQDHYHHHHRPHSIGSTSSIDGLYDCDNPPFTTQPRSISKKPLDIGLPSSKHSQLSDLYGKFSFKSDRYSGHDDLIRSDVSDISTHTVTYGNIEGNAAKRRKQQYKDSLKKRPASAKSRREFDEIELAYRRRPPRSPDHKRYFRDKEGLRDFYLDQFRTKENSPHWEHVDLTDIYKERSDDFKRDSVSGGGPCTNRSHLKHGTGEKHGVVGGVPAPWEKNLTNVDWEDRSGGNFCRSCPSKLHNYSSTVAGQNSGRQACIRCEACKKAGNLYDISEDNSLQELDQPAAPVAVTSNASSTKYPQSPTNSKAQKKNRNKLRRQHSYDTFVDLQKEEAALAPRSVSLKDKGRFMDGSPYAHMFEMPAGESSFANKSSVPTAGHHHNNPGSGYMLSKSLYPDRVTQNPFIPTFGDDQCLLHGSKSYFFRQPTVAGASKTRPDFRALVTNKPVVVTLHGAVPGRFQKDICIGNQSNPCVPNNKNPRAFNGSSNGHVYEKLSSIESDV

SMILES | ED50 (Mus musculus [3]) [µmol/kg] | ED50 (Mus musculus [4]) [µmol/kg] | other results
O=C(CN1CCC(Cc2ccccc2)CC1)c1c[nH]c2ccccc12 | 22.4 | 8.71 | Activity [1]: 89%; IC50 [2]: 769 nM
COc1ccc2[nH]cc(C(=O)CN3CCC(Cc4ccccc4)CC3)c2c1 | 59.9 | 36.5 | 
O=C(Cc1c[nH]c2ccccc12)N1CCC(Cc2ccccc2)CC1 | 70.3 | 39.2 | 
O=C(Cc1c[nH]c2ccc(O)cc12)N1CCC(Cc2ccccc2)CC1 | 45.6 | 13.9 | 
C[C@@H](CN1CCC(Cc2ccccc2)CC1)[C@@H](O)c1ccc(O)cc1 | 40 | 10.6 | 
O=C(CN1CCC(Cc2ccccc2)CC1)c1c[nH]c2ccc(Br)cc12 | 84.9 | 49.7 | 
O=C(C(=O)N1CCC(Cc2ccccc2)CC1)c1c[nH]c2ccccc12 | 22.4 | 0.95 | Activity [1]: 36%
O=C(C(=O)N1CCC(Cc2ccccc2)CC1)c1c[nH]c2ccc(Br)cc12 | > 100 | 47.9 | 
COc1ccc2[nH]cc(C(=O)C(=O)N3CCC(Cc4ccccc4)CC3)c2c1 | > 100 | 78.8 | 
O=C(CCc1c[nH]c2ccccc12)N1CCC(Cc2ccccc2)CC1 | > 100 | 57.6 | 
O=C(CN1CCC(Cc2ccccc2)CC1)c1c[nH]c2ncccc12 | 88.5 | 32.5 | 
O=C(CN1CCN(Cc2ccccc2)CC1)c1c[nH]c2ccccc12 | > 100 | > 100 | 
COc1ccc2[nH]cc(CC(=O)N3CCC(Cc4ccccc4)CC3)c2c1 | 89 | 34.4 | 
O=C(C(=O)N1CCC(Cc2ccccc2)CC1)c1c[nH]c2ccc(O)cc12 | > 100 | > 100 | Activity [1]: 77%; IC50 [2]: 2660 nM
O=C(CN1CCC(Cc2ccccc2)CC1)c1c[nH]c2ccc(O)cc12 | 11.5 | 6.48 | Activity [5]: 52%; Activity [6]: 23%; Activity [1]: 92%; IC50 [2]: 25 nM; Ki [2]: 23 nM; Activity [7]: Dose-dependent effect; Activity [8]: 75%
O=C(Cc1c[nH]c2ccc(Br)cc12)N1CCC(Cc2ccccc2)CC1 | 27.3 | 5.42 | 
